In ChEMBL document CHEMBL4376902, “CN128: A New Orally Active Hydroxypyridinone Iron Chelator” (J Med Chem, 2020):

Tests used:
[1] = Drug metabolism in rat bile assessed as (2S,3S,4S,5R,6R)-3,4,5-trihydroxy-6-[(2R)-2-(3-hydroxy-2-methyl-4-oxo-1-pyridyl)-3-phenylpropoxy]tetrahydropyran-2-carboxylic acid formation at 150 umol/kg, po by LC/TOF/MS/MS analysis; assay type: ADME, organism-based; settings: in vivo
In short: (§1)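 Bile collected from rats after an oral dose of 150 μmol/kg. Metabolites characterised by β-glucuronidase hydrolysis and LC-TOFMS/MS. M2/M1 ratio followed over 8 h.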

Rattus norvegicus [2] = test: Iron scavenging activity in iron-overloaded rat assessed as iron removal efficacy at 75 to 1200 umol/kg, po relative to control; assay type: functional
In short: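 Male SD rats (300 g), fasted overnight, given about 1 μC 59Fe-ferritin i.v. under isoflurane; chelator by oral gavage 1 h later; doses 75, 150, 300, 600 and 1200 μmol/kg. Rats housed in metabolic cages, food returned 1 h post-dose; killed 24 h after ferritin injection. Urine, faeces, liver and gut gamma-counted. Iron removal expressed as % efficacy.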

Rattus norvegicus [3] = test: Iron scavenging activity in 59Fe-ferritin-loaded rat assessed as iron mobilization level at 150 to 450 umol/kg, po dosed 1 hr after 59Fe-ferritin injection and measured 24 hrs after 59Fe-ferritin injection by gamma counting method relative to control; assay type: functional, organism-based
In short: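 Male SD rats, 300 g, fasted overnight, given about 1 μC 59Fe-ferritin i.v. under isoflurane. Chelator gavaged 1 h later, then rats housed in metabolic cages; food returned 1 h after dosing. Killed 24 h after 59Fe-ferritin. Urine, faeces, liver and gut gamma-counted. 8 rats per condition.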

[4] = Drug level in rat stomach at 150 umol/kg, po measured measured up to 6 hrs by LC-MS/MS analysis; assay type: ADME, organism-based; settings: in vivo
In short: (§2)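 Single oral dose of 150 μmol/kg to SD rats, half male and half female, n=6 per group. Rats decapitated at 10 min, 30 min, 2 h and 6 h. Tissues dissected, saline-washed, weighed and homogenised in acetonitrile/water 1:9 (125 mg/mL). Drug level measured against plasma; mean ± SE.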

[5] = Ratio of drug level in intestine to plasma in rat at 150 umol/kg, po measured within 10 mins by LC-MS/MS analysis; assay type: ADME, organism-based; settings: intestine and plasma
In short: (§3)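 SD rats (half male, half female, n = 6 per group) given a single oral 150 μmol/kg dose. Killed at 10 min, 30 min, 2 h or 6 h; tissues washed in saline, weighed and homogenised in acetonitrile/water 1:9 (125 mg/mL). Tissue levels compared with plasma.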

[6] = Apparent clearance in Sprague-Dawley rat at 75 umol/kg, po measured up to 1440 mins by LC/MS/MS analysis; assay type: ADME, organism-based; settings: in vivo, read-out: CL(app) (converted)
[7] = Binding affinity to Co2+ ion assessed as affinity constant by spectrophotometric titration method
[8] = Acid dissociation constant, pKa1 of the compound over pH 1.8 to 11.0 by spectrophotometric titration method; assay type: physicochemical
In short: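 Automated spectrophotometric titration with 0.1 M KOH in 0.1 pH-unit steps. Reading accepted as stable when drift was <0.01 pH unit after a 1.5 min incubation. 10 mm path length cuvette. Spectra fitted by computer to obtain the pKa values.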

[9] = Cmax in Sprague-Dawley rat at 75 umol/kg, po measured up to 1440 mins by LC/MS/MS analysis; assay type: ADME, organism-based; design: dose 75 umol/kg, route oral; settings: in vivo
[10] = Apparent volume of distribution in Sprague-Dawley rat at 300 umol/kg, po measured up to 1440 mins by LC/MS/MS analysis; assay type: ADME, organism-based; settings: in vivo, 24 h
[11] = Cmax in Sprague-Dawley rat at 150 umol/kg, po measured up to 1440 mins by LC/MS/MS analysis; assay type: ADME, organism-based; design: dose 150 umol/kg, route oral; settings: in vivo
[12] = Toxicity in iron-overloaded rat assessed as drug tolerability at 75 to 1200 umol/kg, po; settings: in vivo
Cytochrome P450 2B6 = biological target: T1, Cytochrome P450 2B6 (Homo sapiens, UniProt P20813); test: Inhibition of CYP2B6 in human liver microsomes; assay type: ADME
T1 sequence (P20813 whole entry): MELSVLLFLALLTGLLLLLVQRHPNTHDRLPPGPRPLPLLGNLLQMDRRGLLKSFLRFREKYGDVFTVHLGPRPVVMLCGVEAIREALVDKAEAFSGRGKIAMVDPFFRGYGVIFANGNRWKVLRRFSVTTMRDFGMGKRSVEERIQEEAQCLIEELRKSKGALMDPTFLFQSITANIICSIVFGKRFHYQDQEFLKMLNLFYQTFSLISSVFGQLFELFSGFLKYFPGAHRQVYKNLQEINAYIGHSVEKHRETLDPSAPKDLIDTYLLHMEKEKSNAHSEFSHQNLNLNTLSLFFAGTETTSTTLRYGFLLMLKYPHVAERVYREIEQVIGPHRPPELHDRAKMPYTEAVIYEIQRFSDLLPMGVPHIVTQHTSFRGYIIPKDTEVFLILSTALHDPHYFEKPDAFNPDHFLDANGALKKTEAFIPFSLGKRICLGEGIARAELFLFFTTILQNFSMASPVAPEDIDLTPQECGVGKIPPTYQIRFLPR

[13] = Binding affinity to Fe2+ ion assessed as affinity constant by spectrophotometric titration method
In short: (§4)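 Automated spectrophotometric titration with 0.1 M KOH in 0.1 pH steps, 3 min equilibration per step, 50 mm cuvette, iron complexes at ca. 40 µM. Titrated in competition with metal hydrolysis species up to pH 12.0. Hydrolysis constants taken from critical compilations. Iron spectra fitted over 400–700 nm.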

Mus musculus [14] = test: Toxicity in mouse assessed as increase in reticulocyte population at 200 mg/kg, po dosed once daily for 2 months as 5 days per week schedule; settings: in vivo, 120 h
Mus musculus [15] = test: Toxicity in mouse assessed as reduction in eosinophils counts at 200 mg/kg, po dosed once daily for 2 months as 5 days per week schedule; settings: in vivo, 120 h
Cytochrome P450 3A4 = Cytochrome P450 3A4 (Homo sapiens, UniProt P08684); test: Inhibition of CYP3A4 in human liver microsomes; assay type: ADME
Sequence of Cytochrome P450 3A4 (P08684 whole entry): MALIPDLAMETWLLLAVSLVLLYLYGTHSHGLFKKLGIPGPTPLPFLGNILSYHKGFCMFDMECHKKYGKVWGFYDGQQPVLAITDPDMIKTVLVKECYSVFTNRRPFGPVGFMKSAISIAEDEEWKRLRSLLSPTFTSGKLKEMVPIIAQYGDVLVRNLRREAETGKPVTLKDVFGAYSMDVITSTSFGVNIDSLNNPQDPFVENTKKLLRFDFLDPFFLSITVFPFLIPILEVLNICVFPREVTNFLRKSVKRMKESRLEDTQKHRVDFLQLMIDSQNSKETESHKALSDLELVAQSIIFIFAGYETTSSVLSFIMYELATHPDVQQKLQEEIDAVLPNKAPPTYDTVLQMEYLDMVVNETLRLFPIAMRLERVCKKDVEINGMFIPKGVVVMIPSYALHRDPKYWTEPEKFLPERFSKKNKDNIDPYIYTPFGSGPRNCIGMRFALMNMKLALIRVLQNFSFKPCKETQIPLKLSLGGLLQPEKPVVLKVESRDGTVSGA

[16] = Drug metabolism in rat bile assessed as (2S,3S,4S,5R,6R)-3,4,5-trihydroxy-6-[(2R)-2-(3-hydroxy-2-methyl-4-oxo-1-pyridyl)-3-phenylpropoxy]tetrahydropyran-2-carboxylic acid/(2S,3S,4S,5R,6S)-6-[[1-[(1R)-1-benzyl-2-hydroxyethyl]-2-methyl-4-oxo-3-pyridyl]oxy]-3,4,5-trihydroxy-tetrahydropyran-2-carboxylic acid ratio formation at 150 umol/kg, po measured over 8 hrs by LC/TOF/MS/MS analysis; assay type: ADME, organism-based; settings: in vivo; in short: as §1
[17] = Toxicity in iron-overloaded rat assessed as induction of mortality at 75 to 1200 umol/kg, po; settings: in vivo
[18] = Cmax in Sprague-Dawley rat at 300 umol/kg, po measured up to 1440 mins by LC/MS/MS analysis; assay type: ADME, organism-based; design: dose 300 umol/kg, route oral; settings: in vivo
[19] = Ratio of drug level in liver to plasma in rat at 150 umol/kg, po measured within 10 mins by LC-MS/MS analysis; assay type: ADME, organism-based; settings: liver and plasma; in short: as §3
[20] = AUC (0 to infinity) in Sprague-Dawley rat at 75 umol/kg, po measured up to 1440 mins by LC/MS/MS analysis; assay type: ADME, organism-based; design: dose 75 umol/kg, route oral, time infinity; settings: in vivo, 24 h
[21] = Binding affinity to Fe3+ ion assessed as affinity constant by spectrophotometric titration method; in short: as §4
[22] = Drug level in rat intestine at 150 umol/kg, po measured measured up to 6 hrs by LC-MS/MS analysis; assay type: ADME, organism-based; settings: in vivo; in short: as §2

Cc1c(O)c(O)cc[n+]1[C@@H](CO)Cc1ccccc1.[Cl-]
Drug metabolism [1]: Metabolite_Detected
Activity (Rattus norvegicus [2]): 3.6 - 48.5%
Activity (Rattus norvegicus [3]): Dose-dependent effect
Drug uptake [4]: Not Active
Kp at 10 min [5]: 3.3 to 8.8
CL/F [6]: 21.2 mL/min/kg
log K [7]: 6.6
pKa [8]: 3.26
Cmax [9]: 8670 ng/mL
Vz [10]: 3.72 L/kg
Cmax [11]: 19900 ng/mL
Activity [12]: Non-Toxic
IC50 (Cytochrome P450 2B6): > 200 µM
K [13]: 6.22 pM
log K [13]: 7.32
Activity (Mus musculus [14]): Non-Toxic
Activity (Mus musculus [15]): Non-Toxic
IC50 (Cytochrome P450 3A4): > 200 µM
Ratio [16]: 2.3 to 6.9
Activity [17]: Non-Toxic
Cmax [18]: 41900 ng/mL
Kp at 10 min [19]: 3.3 to 8.8
AUC [20]: 16400 ng·h/mL
K [21]: 19.8 pM
log K [21]: 14.8
Drug uptake [22]: Not Active
